Source: publication PMC10806771 (Chemical Science, 2023)
Entries after “also recorded” stand apart in the source; their conditions may differ. Blank lines part the entries; values can stand above or below the molecule they belong to.

Legend:
trastuzumab [1] = target: T1, trastuzumab (Homo sapiens, UniProt P01857); experiment: Template-directed conjugation to trastuzumab, LC-FTMS analysis; format: biochemical; settings: payload transferred with Fc-III-L6Orn carbonate reactive conjugate
[2] = tested on: mice bearing MDA-MB-231 (PD-L1hi) tumor xenograft; experiment: [64Cu]Cu-atezolizumab biodistribution study; format: in vivo, mouse; settings: n = 4, ± SD
Procedure, shortened: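 Each received an i.v. dose of 0.25 MBq labelled conjugate (0.05 μg), given with 49.95 μg unlabelled parent antibody to saturate nonspecific Fc receptors. Animals were killed at 2, 24 and 48 h; organs collected, weighed and counted, and results given as %ID g−1. Blocking group at 24 h: co-injected 2 mg unlabelled antibody per mouse. n = 4 per group.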

[3] = tested on: mice bearing MDA-MB-231 xenograft; experiment: [64Cu]Cu-atezolizumab PET/CT imaging study; format: in vivo, mouse; settings: 9 MBq i.v.; 2, 24, 48 h
trastuzumab [4] = target: T1, trastuzumab; experiment: Random conjugation experiments with trastuzumab, LC-FTMS; format: biochemical; settings: 10 eq., 16h, RT, pH 9.5
[5] = cited from earlier work
[6] = 24 h p.i. + blocking (2 mg cold atezolizumab)

T1 sequence (P01857 1-330 isoform P01857-1): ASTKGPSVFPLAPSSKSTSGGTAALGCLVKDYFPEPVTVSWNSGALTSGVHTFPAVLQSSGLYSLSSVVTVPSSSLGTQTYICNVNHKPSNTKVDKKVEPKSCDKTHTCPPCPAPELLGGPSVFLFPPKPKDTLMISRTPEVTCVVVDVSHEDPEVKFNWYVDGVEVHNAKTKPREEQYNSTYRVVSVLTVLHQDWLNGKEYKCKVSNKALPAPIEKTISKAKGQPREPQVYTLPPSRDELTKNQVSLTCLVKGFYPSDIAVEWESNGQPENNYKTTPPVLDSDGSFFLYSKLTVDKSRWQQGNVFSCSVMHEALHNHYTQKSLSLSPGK

Molecule: DCAWH N GELVWCT NH2 (disulfide) [FITC]
Labeled mAb (trastuzumab [1]): 95% | Selectivity Fc/Fab (trastuzumab [1]): Fc selective

Molecule: DCAWH N GELVWCT NH2 (disulfide) [NODAGA]
Labeled mAb (trastuzumab [1]): 97% | Selectivity Fc/Fab (trastuzumab [1]): Fc selective

Molecule: [^64Cu]Cu-atezolizumab: atezolizumab-NODAGA prepared with Fc-III-L6Orn-carbonate-NODAGA, radiolabeled with copper-64
Biodistribution, Blood ([2]; 2 h p.i., i.v. 0.25 MBq): 6.3 ± 3.8 % ID g^−1 | Biodistribution, Bone ([2]; 2 h p.i., i.v. 0.25 MBq): 2.5 ± 0.4 % ID g^−1 | Biodistribution, Heart ([2]; 2 h p.i., i.v. 0.25 MBq): 7.8 ± 0.6 % ID g^−1 | Biodistribution, Kidney ([2]; 2 h p.i., i.v. 0.25 MBq): 11.8 ± 1.3 % ID g^−1 | Biodistribution, Large intestine ([2]; 2 h p.i., i.v. 0.25 MBq): 1.2 ± 0.5 % ID g^−1 | Biodistribution, Liver ([2]; 2 h p.i., i.v. 0.25 MBq): 8.2 ± 0.1 % ID g^−1 | Biodistribution, Lung ([2]; 2 h p.i., i.v. 0.25 MBq): 14.3 ± 1 % ID g^−1 | Biodistribution, Muscle ([2]; 2 h p.i., i.v. 0.25 MBq): 1.3 ± 0.1 % ID g^−1 | Biodistribution, Pancreas ([2]; 2 h p.i., i.v. 0.25 MBq): 1.8 ± 1.6 % ID g^−1 | Biodistribution, Skin ([2]; 2 h p.i., i.v. 0.25 MBq): 1.1 ± 0.3 % ID g^−1 | Biodistribution, Small intestine ([2]; 2 h p.i., i.v. 0.25 MBq): 3.8 ± 0.9 % ID g^−1 | Biodistribution, Spleen ([2]; 2 h p.i., i.v. 0.25 MBq): 28.1 ± 4 % ID g^−1 | Biodistribution, Stomach ([2]; 2 h p.i., i.v. 0.25 MBq): 1.6 ± 0.6 % ID g^−1 | Biodistribution, Tumor (MDA-MB-231) ([2]; 2 h p.i., i.v. 0.25 MBq): 5 ± 1.2 % ID g^−1 | Biodistribution, Blood [2, 6]: 10.9 ± 0.9 % ID g^−1 | Biodistribution, Bone [2, 6]: 1.7 ± 0.1 % ID g^−1 | Biodistribution, Heart [2, 6]: 4 ± 0.3 % ID g^−1 | Biodistribution, Kidney [2, 6]: 4.2 ± 0.1 % ID g^−1 | Biodistribution, Large intestine [2, 6]: 2.7 ± 0.2 % ID g^−1 | Biodistribution, Liver [2, 6]: 5.3 ± 0.6 % ID g^−1 | Biodistribution, Lung [2, 6]: 6.4 ± 0.7 % ID g^−1 | Biodistribution, Muscle [2, 6]: 1 ± 0.2 % ID g^−1 | Biodistribution, Pancreas [2, 6]: 3.6 ± 0.2 % ID g^−1 | Biodistribution, Skin [2, 6]: 2.5 ± 0.4 % ID g^−1 | Biodistribution, Small intestine [2, 6]: 2.6 ± 0.1 % ID g^−1 | Biodistribution, Spleen [2, 6]: 17.9 ± 0.1 % ID g^−1 | Biodistribution, Stomach [2, 6]: 1.5 ± 0.3 % ID g^−1 | Biodistribution, Tumor (MDA-MB-231) [2, 6]: 4.3 ± 1 % ID g^−1 | Biodistribution, Blood ([2]; 24 h p.i., i.v. 0.25 MBq): 3.1 ± 1.7 % ID g^−1 | Biodistribution, Bone ([2]; 24 h p.i., i.v. 0.25 MBq): 4.2 ± 1.7 % ID g^−1 | Biodistribution, Heart ([2]; 24 h p.i., i.v. 0.25 MBq): 6.8 ± 0.5 % ID g^−1 | Biodistribution, Kidney ([2]; 24 h p.i., i.v. 0.25 MBq): 11.9 ± 1.3 % ID g^−1 | Biodistribution, Large intestine ([2]; 24 h p.i., i.v. 0.25 MBq): 6.1 ± 0.9 % ID g^−1 | Biodistribution, Liver ([2]; 24 h p.i., i.v. 0.25 MBq): 11.8 ± 1.9 % ID g^−1 | Biodistribution, Lung ([2]; 24 h p.i., i.v. 0.25 MBq): 14.2 ± 1.9 % ID g^−1 | Biodistribution, Muscle ([2]; 24 h p.i., i.v. 0.25 MBq): 2.8 ± 0.6 % ID g^−1 | Biodistribution, Pancreas ([2]; 24 h p.i., i.v. 0.25 MBq): 9.6 ± 3.6 % ID g^−1 | Biodistribution, Skin ([2]; 24 h p.i., i.v. 0.25 MBq): 2.7 ± 0.7 % ID g^−1 | Biodistribution, Small intestine ([2]; 24 h p.i., i.v. 0.25 MBq): 8.7 ± 0.9 % ID g^−1 | Biodistribution, Spleen ([2]; 24 h p.i., i.v. 0.25 MBq): 42.8 ± 10.7 % ID g^−1 | Biodistribution, Stomach ([2]; 24 h p.i., i.v. 0.25 MBq): 4.5 ± 2.3 % ID g^−1 | Biodistribution, Tumor (MDA-MB-231) ([2]; 24 h p.i., i.v. 0.25 MBq): 11.4 ± 1.8 % ID g^−1 | Biodistribution, Blood ([2]; 48 h p.i., i.v. 0.25 MBq): 2 ± 1.2 % ID g^−1 | Biodistribution, Bone ([2]; 48 h p.i., i.v. 0.25 MBq): 2.2 ± 0.4 % ID g^−1 | Biodistribution, Heart ([2]; 48 h p.i., i.v. 0.25 MBq): 3.8 ± 0.6 % ID g^−1 | Biodistribution, Kidney ([2]; 48 h p.i., i.v. 0.25 MBq): 8 ± 1.8 % ID g^−1 | Biodistribution, Large intestine ([2]; 48 h p.i., i.v. 0.25 MBq): 3.7 ± 1 % ID g^−1 | Biodistribution, Liver ([2]; 48 h p.i., i.v. 0.25 MBq): 8.5 ± 1.6 % ID g^−1 | Biodistribution, Lung ([2]; 48 h p.i., i.v. 0.25 MBq): 6.6 ± 0.7 % ID g^−1 | Biodistribution, Muscle ([2]; 48 h p.i., i.v. 0.25 MBq): 1.1 ± 0.1 % ID g^−1 | Biodistribution, Pancreas ([2]; 48 h p.i., i.v. 0.25 MBq): 3.1 ± 0.2 % ID g^−1 | Biodistribution, Skin ([2]; 48 h p.i., i.v. 0.25 MBq): 2 ± 0.8 % ID g^−1 | Biodistribution, Small intestine ([2]; 48 h p.i., i.v. 0.25 MBq): 4.8 ± 1.3 % ID g^−1 | Biodistribution, Spleen ([2]; 48 h p.i., i.v. 0.25 MBq): 21.3 ± 6.5 % ID g^−1 | Biodistribution, Stomach ([2]; 48 h p.i., i.v. 0.25 MBq): 2.1 ± 0.5 % ID g^−1 | Biodistribution, Tumor (MDA-MB-231) ([2]; 48 h p.i., i.v. 0.25 MBq): 5.5 ± 2.1 % ID g^−1 | PET observations [3]: an important uptake of the radiotracer was observed in liver and in spleen; also recorded: increased contrast of the tumor over time with an optimum at 24 h

Molecule: O=C(O)CN1CCN(CC(=O)O)CCN(CC(=O)ON2C(=O)CCC2=O)CCN(CC(=O)O)CC1 [DOTA-NHS]
Labeled mAb (trastuzumab [4]): 73% | Selectivity Fc/Fab (trastuzumab [4]): 1.46

Molecule: PNU-159682
Labeled mAb (trastuzumab [1]): 46% | Selectivity Fc/Fab (trastuzumab [1]): 5.40 | Cytotoxicity relative to doxorubicin [5]: more than thousandfold increased cytotoxicity compared to doxorubicin

Next, values leading:

Labeled mAb (trastuzumab [1]): 73% | Selectivity Fc/Fab (trastuzumab [1]): 5.70
Molecule: DCAWH N GELVWCT NH2 (disulfide) [DM1]

Labeled mAb (trastuzumab [1]): 68% | Selectivity Fc/Fab (trastuzumab [1]): 6.80
Molecule: DCAWH N GELVWCT NH2 (disulfide) [DM4]
